Screening data deposited in PubChem by Broad Institute.
DENV2 CPE = DENV2-induced cell death inhibition; DENV2-infected cells, cytopathic effect rescue, plate reader; CPE inhibition, % at 9.99 µM; 1.7% of 350,000 active; in the data active means CPE inhibition above about 20%, passing the limit was not always enough; tested in BHK-21 cells
SIRT5 inh = inhibitors of human sirtuin-5 desuccinylase; inhibition, % at 15 µM; Q9NXA8; AID 652115; 1.1% of 330,000 active; Purified SirT5, succinyl-peptide AMC, trypsin-coupled fluorescence; in the data active means inhibition above about 15%
Target sequence (Q9NXA8 whole entry, looked up): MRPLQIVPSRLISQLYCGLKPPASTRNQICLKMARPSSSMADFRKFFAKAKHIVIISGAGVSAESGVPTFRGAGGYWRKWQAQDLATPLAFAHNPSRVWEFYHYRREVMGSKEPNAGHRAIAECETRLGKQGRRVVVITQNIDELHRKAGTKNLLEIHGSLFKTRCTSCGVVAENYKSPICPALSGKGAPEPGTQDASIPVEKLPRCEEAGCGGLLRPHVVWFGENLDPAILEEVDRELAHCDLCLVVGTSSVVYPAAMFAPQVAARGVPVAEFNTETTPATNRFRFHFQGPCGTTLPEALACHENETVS
S100A4 MyoIIA = blocks human S100A4 binding to myosin IIA peptide; inhibition, % at 10.7 µM; AID 652163; S100A4/TAMRA-MyoIIA peptide fluorescence polarization; P26447; 0.14% of 360,000 active;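 active means mean inhibition of at least 70% across replicates, with every replicate also reaching that level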
Target sequence (P26447 whole entry, looked up): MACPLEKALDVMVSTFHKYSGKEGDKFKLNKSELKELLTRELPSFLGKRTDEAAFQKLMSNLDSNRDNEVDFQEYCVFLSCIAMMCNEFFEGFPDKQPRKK
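incubation = readout 5 min after mixing, signal stable up to 60 min | system = S100A4 monomer protein | buffer or medium = HEPES pH 7.2 with CaCl2, KCl, NaCl, DTT, Triton | benchmarks = neutral control DMSO, positive control TFP | also added = fluorescent myosin IIA peptide, 5 nM | compound dosing = one concentration per compound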
PGC1a acetyl inh = modulators of PGC1a acetylation. U2OS PGC1a acetylation, AlphaScreen anti-acetyl-lysine; with virally co-expressed GCN5 acetyltransferase. inhibition, % at 15.6 µM. 0.17% of 350,000 active. AID 651687;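 active means every replicate shows inhibition of at least 40%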
Statin myotox sup = protects C2C12 myotubes from simvastatin toxicity; ATP luminescence, 48 h; scaled: DMSO 0, geranylgeraniol control 100; rescue of ATP level, % at 7.49 µM; 0.78% of 330,000 active;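 active means mean ATP rescue above about 67%, or every replicate alone reaching that limit, limit read from the data, passing the limit was not always enough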;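 further: myotubes were challenged with 10 µM simvastatin during compound exposure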
Numbers stand for hits; ! = not confirmed by another sample. Sampled rows, rich in hits. Any-hit rate of the full collection: about 2.9%.

O=C(N/N=C/C(Br)=C\c1ccccc1)c1cccs1 was read as DENV2 CPE inactive, SIRT5 inh 19.9, S100A4 MyoIIA inactive and PGC1a acetyl inh inactive.
C[C@@H]1CCCCO[C@@H](CN(C)C(=O)Nc2ccc(C(F)(F)F)cc2)[C@H](C)CN([C@H](C)CO)C(=O)c2cc(NC(=O)Cc3ccccc3)ccc2O1 was read as DENV2 CPE 91 and PGC1a acetyl inh inactive.
C[C@@H]1CCCCO[C@H](CN(C)S(=O)(=O)c2ccc(F)cc2)[C@H](C)CN([C@@H](C)CO)C(=O)c2cc(NS(C)(=O)=O)ccc2O1 was read as DENV2 CPE inactive, SIRT5 inh inactive, S100A4 MyoIIA inactive, PGC1a acetyl inh inactive and Statin myotox sup 81.2.
Screening COc1ccc(OCCC(=O)Nc2cc(C)on2)cc1 returned PGC1a acetyl inh inactive and Statin myotox sup inactive.
For COc1ccc(S(=O)(=O)N(C)C[C@@H]2OCCCC[C@@H](C)Oc3ccc(NS(=O)(=O)c4ccc(Cl)cc4)cc3C(=O)N([C@@H](C)CO)C[C@H]2C)cc1 the results were DENV2 CPE inactive, SIRT5 inh 16.9 and S100A4 MyoIIA inactive.
Screening Cc1cc(C)n(C(=O)c2ccc([N+](=O)[O-])cc2N)n1 returned DENV2 CPE inactive, SIRT5 inh inactive, S100A4 MyoIIA inactive, PGC1a acetyl inh 43.9 and Statin myotox sup inactive.
Screening CC/C=C\C/C=C\C/C=C\CCCCCCCC(=O)O returned DENV2 CPE inactive, SIRT5 inh 17, S100A4 MyoIIA inactive, PGC1a acetyl inh inactive and Statin myotox sup inactive.
`Cc1ccc(CN2CC(=O)N3[C@H](C2)[C@@H](c2ccc(Br)cc2)[C@@H]3CO)cc1` gave DENV2 CPE inactive, SIRT5 inh inactive, S100A4 MyoIIA inactive and PGC1a acetyl inh inactive.
For C[C@@H]1CN([C@@H](C)CO)C(=O)c2cccc(NS(=O)(=O)c3ccccc3)c2O[C@H]1CN(C)C the results were DENV2 CPE inactive, SIRT5 inh inactive, S100A4 MyoIIA inactive, PGC1a acetyl inh inactive and Statin myotox sup inactive.
Screening O=C(C1CCCCC1)N1CCC2CC1c1cc(N3CCCCC3)ccc12 (centres undefined) returned DENV2 CPE inactive, SIRT5 inh inactive, S100A4 MyoIIA inactive, PGC1a acetyl inh inactive and Statin myotox sup inactive.
CCCNC(=O)N(C)C[C@H]1Oc2cc(C3=CCCCC3)ccc2S(=O)(=O)N([C@@H](C)CO)C[C@@H]1C was read as DENV2 CPE inactive, SIRT5 inh inactive, S100A4 MyoIIA inactive, PGC1a acetyl inh inactive and Statin myotox sup inactive.
`O=C(NN1C(=O)CSC1=S)C(=O)NN1C(=O)CSC1=S` gave DENV2 CPE inactive, SIRT5 inh 50, S100A4 MyoIIA inactive, PGC1a acetyl inh inactive and Statin myotox sup inactive.
`COc1ccc(NC(=O)Nc2ccc3c(c2)[C@@H]2C[C@@H](CC(=O)NC4CCCCC4)O[C@H](CO)[C@@H]2O3)cc1` gave DENV2 CPE inactive, SIRT5 inh inactive, S100A4 MyoIIA inactive, PGC1a acetyl inh inactive and Statin myotox sup inactive.
CCOc1ccc(CCNC(=O)CN2C(=O)NC3(CCCCCC3)C2=O)cc1OCC was read as DENV2 CPE inactive, SIRT5 inh inactive, S100A4 MyoIIA inactive, PGC1a acetyl inh inactive and Statin myotox sup inactive.
Screening OC(COc1ccc(Cl)cc1Cl)Cn1ccnc1 (centres undefined) returned DENV2 CPE 42, SIRT5 inh inactive, S100A4 MyoIIA inactive, PGC1a acetyl inh inactive and Statin myotox sup inactive.
C[C@H]1CCCCO[C@H](CN(C)C(=O)c2ccccc2)[C@@H](C)CN([C@@H](C)CO)C(=O)c2cc(NC(=O)Nc3ccc(F)cc3)ccc2O1 was read as DENV2 CPE 28, SIRT5 inh inactive, S100A4 MyoIIA inactive and PGC1a acetyl inh inactive.
For Cc1ccc(S(=O)(=O)N(C)C[C@@H]2Oc3ccc(NC(=O)c4ccncc4)cc3C(=O)N([C@H](C)CO)C[C@@H]2C)cc1 the results were DENV2 CPE inactive, SIRT5 inh inactive, S100A4 MyoIIA inactive, PGC1a acetyl inh inactive and Statin myotox sup inactive.
`CN1CCN(CC(O)COc2ccc(S(=O)(=O)N3CCOCC3)cc2)CC1` (centres undefined) gave DENV2 CPE 46, SIRT5 inh inactive, S100A4 MyoIIA inactive, PGC1a acetyl inh inactive and Statin myotox sup inactive.
For N#CC(=Nc1cccc(F)c1)C1=C(O)c2ccccc2C1=O the results were DENV2 CPE 31.8, SIRT5 inh inactive and S100A4 MyoIIA inactive.
For Cc1noc(C)c1NC(=O)Nc1ccc2c(c1)C(=O)N([C@@H](C)CO)C[C@@H](C)[C@@H](CN(C)C(=O)NC(C)C)OCCCC[C@@H](C)O2 the results were DENV2 CPE inactive, SIRT5 inh inactive, S100A4 MyoIIA inactive and PGC1a acetyl inh inactive.
C[C@@H]1CN([C@@H](C)CO)C(=O)Cc2cc(NC(=O)C3CCCCC3)ccc2O[C@@H]1CN(C)C(=O)Nc1ccccc1 was read as DENV2 CPE inactive, SIRT5 inh inactive, S100A4 MyoIIA inactive and Statin myotox sup inactive.
For Cn1cnc(CCNC(=O)C[C@@H]2CC[C@@H]3[C@H](COC[C@H](O)CN3C(=O)C3CCCC3)O2)c1 the results were DENV2 CPE inactive, SIRT5 inh 24, S100A4 MyoIIA inactive, PGC1a acetyl inh inactive and Statin myotox sup inactive.
CC1Cc2ccccc2N1C(=O)CSc1nnc(Cc2ccccc2)n1CCc1ccccc1 (centres undefined) was read as PGC1a acetyl inh inactive and Statin myotox sup 113.
For CO[C@H]1CN(C)C(=O)c2ccc(NC(=O)Nc3ccccc3Cl)cc2OC[C@H](C)NC[C@H]1C the results were DENV2 CPE inactive, SIRT5 inh inactive, S100A4 MyoIIA inactive, PGC1a acetyl inh inactive and Statin myotox sup inactive.
Screening CCS(=O)(=O)N1CCC2(CC1)CN(C)[C@H](CO)c1c2c2ccc(OC)cc2n1C returned DENV2 CPE inactive and PGC1a acetyl inh inactive.
Screening COc1ccc2c3c(n(C)c2c1)[C@@H](CO)N(C(=O)C1CC1)CC31CCN(C(=O)CN(C)C)CC1 returned DENV2 CPE 23, SIRT5 inh inactive, S100A4 MyoIIA inactive and PGC1a acetyl inh inactive.
For O=C(C1CC1)N1CC[C@@H]2[C@H]1c1cc(C#Cc3ccc(F)cc3)ccc1N[C@@H]2CO the results were DENV2 CPE 27.0, PGC1a acetyl inh inactive and Statin myotox sup inactive.
Screening COc1ccc2c3c(n(C)c2c1)[C@H](CO)N(C(C)=O)CC31CCN(Cc2nccs2)CC1 returned DENV2 CPE inactive and PGC1a acetyl inh inactive.
Screening C[C@H]1CCCCO[C@H](CN(C)C(=O)C2CCCCC2)[C@@H](C)CN([C@@H](C)CO)C(=O)c2cc(NC(=O)NC3CCCCC3)ccc2O1 returned DENV2 CPE inactive, SIRT5 inh 16!, S100A4 MyoIIA inactive, PGC1a acetyl inh inactive and Statin myotox sup inconclusive.
